In ChEMBL document CHEMBL1156807, “Catalysis and inhibition of Mycobacterium tuberculosis methionine aminopeptidase” (J Med Chem, 2010):

Experiments:
[1] = Inhibition of Mycobacterium tuberculosis H37Rv MetAP1c in presence of 50 uM Mn(2+) by Met-AMC substrate hydrolysis assay
[2] = Inhibition of Mycobacterium tuberculosis H37Rv MetAP1c in presence of 50 uM Fe(2+) by Met-AMC substrate hydrolysis assay
Procedure, shortened: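 Recombinant MtMetAP1c (mapB gene) was expressed in E. coli BL21(DE3) and purified as the apoenzyme (0.5 µM). It was activated with FeCl2 50 µM plus 100 µM ascorbic acid, CoCl2 10 µM, MnCl2 20 µM or NiCl2 20 µM. Buffer was 50 mM MOPS pH 7.5 with 100 µM Met-AMC at room temperature, read by fluorescence at ex 360/em 460.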

[3] = Inhibition of Mycobacterium tuberculosis H37Rv MetAP1c in presence of 50 uM Ni(2+) by Met-AMC substrate hydrolysis assay
[4] = Inhibition of Mycobacterium tuberculosis H37Rv MetAP1c in presence of 50 uM Co(2+) by Met-AMC substrate hydrolysis assay
[5] = Inhibition of Mycobacterium tuberculosis MetAP1c expressed in Escherichia coli lacking endogenous MetAP by cell based Met-AMC substrate hydrolysis assay
Procedure, shortened: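 E. coli carrying a chromosomal amber mutation in EcMetAP and complemented by plasmid-borne MtMetAP1c were grown to exponential phase and washed. Cells were stored in CaCl2/Tris/glycerol at −80 °C. The assay held 150 µM Met-AMC, 5 mM CaCl2 (for permeabilization) and 50 mM Tris pH 7.5, with inhibitor at 12 serial dilutions. Fluorescence (ex 360/em 460) was read every 2 min for 6-8 hr at room temperature. IC50 came from hydrolysis rates.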

[6] = Inhibition of Mycobacterium tuberculosis MetAP1c mediated cell growth of Escherichia coli lacking endogenous MetAP complemented with MtMetAP1c after 72 hrs by resazurin dye reduction method

Nc1nnc(SCc2ccc(Cl)cc2Cl)[nH]1
IC50 [1]: 2 µM | IC50 [2]: 40 µM

O=C(O)c1ccc(-c2ccccc2Cl)o1
IC50 [1]: 16 µM | IC50 [3]: > 500 µM | IC50 [4]: > 500 µM | IC50 [2]: > 500 µM

Cc1ccsc1-c1ccc(O)c(O)c1
IC50 [1]: 14 µM | IC50 [3]: 60 µM | IC50 [5]: 35 µM | IC50 [4]: 38 µM | IC50 [6]: 89.5 µM | IC50 [2]: 1.4 µM

Cc1ccc(CSc2nnc(N)[nH]2)cc1
IC50 [1]: 26 µM | IC50 [3]: 2.5 µM | IC50 [5]: 281 µM | IC50 [4]: 0.69 µM | IC50 [6]: > 1000 µM | IC50 [2]: > 500 µM

O=C(O)c1ccc(-c2cc(Cl)ccc2Cl)o1
IC50 [1]: 14 µM | IC50 [3]: > 500 µM | IC50 [5]: 623 µM | IC50 [4]: > 500 µM | IC50 [6]: > 1000 µM | IC50 [2]: > 500 µM

Cc1nc(-c2ccc(O)c(O)c2)cs1
IC50 [1]: 37 µM | IC50 [3]: 104 µM | IC50 [5]: 20 µM | IC50 [4]: 76 µM | IC50 [6]: 208 µM | IC50 [2]: 3.6 µM

Nc1nnc(SCc2ccc(F)cc2)[nH]1
IC50 [1]: 18 µM | IC50 [3]: 1.3 µM | IC50 [5]: 121 µM | IC50 [4]: 0.74 µM | IC50 [6]: > 1000 µM | IC50 [2]: > 500 µM

Fc1ccc(CSc2nnc[nH]2)cc1
IC50 [1]: 143 µM | IC50 [4]: 2 µM | IC50 [2]: > 500 µM
